Results published in ChEMBL document CHEMBL1123979, “Structure-activity analysis of a class of orally active hydroxamic acid inhibitors of leukotriene biosynthesis” (J Med Chem, 1988).
Values belong to the molecule of their own block, whether it stands above or below them.

Assays:
[1] = target: T1, Polyunsaturated fatty acid 5-lipoxygenase (Rattus norvegicus, UniProt P12527); test: In vitro inhibition of 5-lipoxygenase from RBL-1 cells; format: cell-based
T1 sequence (P12527 whole entry): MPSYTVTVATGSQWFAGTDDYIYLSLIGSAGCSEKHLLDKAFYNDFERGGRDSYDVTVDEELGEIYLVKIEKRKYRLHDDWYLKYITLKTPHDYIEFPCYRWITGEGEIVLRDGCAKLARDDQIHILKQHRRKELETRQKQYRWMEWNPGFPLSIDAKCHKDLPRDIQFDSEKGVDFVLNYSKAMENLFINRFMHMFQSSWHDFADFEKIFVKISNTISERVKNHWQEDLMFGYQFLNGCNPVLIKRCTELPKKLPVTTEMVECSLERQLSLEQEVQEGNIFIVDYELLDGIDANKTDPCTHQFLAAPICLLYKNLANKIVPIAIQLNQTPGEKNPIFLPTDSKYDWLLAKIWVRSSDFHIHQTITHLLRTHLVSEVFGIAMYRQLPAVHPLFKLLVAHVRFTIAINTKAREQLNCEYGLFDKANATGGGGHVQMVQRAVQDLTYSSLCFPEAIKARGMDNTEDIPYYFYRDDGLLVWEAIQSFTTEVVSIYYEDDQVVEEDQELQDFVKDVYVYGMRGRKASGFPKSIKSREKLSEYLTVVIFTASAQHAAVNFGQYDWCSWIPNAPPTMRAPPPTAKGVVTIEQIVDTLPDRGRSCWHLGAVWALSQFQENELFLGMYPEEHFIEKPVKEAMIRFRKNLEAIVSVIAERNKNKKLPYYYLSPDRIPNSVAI
Outline: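 Enzyme source is the 20000g supernatant of RBL-1 cells, assayed for 5-lipoxygenase inhibition. IC50 is reported in µM with a range in parentheses.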

[2] = In vivo inhibition of biosynthesis of leukotriene in rat peritoneal anaphylaxis model at 200 umol/kg; format: functional
Outline: (§1)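 Rats receive a single oral dose of 200 µmol/kg, and in vivo activity is measured 1 h after dosing in the peritoneal anaphylaxis model. The result is given as % inhibition of leukotriene biosynthesis or flagged as not significant.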

Rattus norvegicus = test: Plasma concentration 1 hr after oral administration of a dose of 200 uM/kg; format: functional, organism-based
Outline: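 Rats are dosed orally at 200 µmol/kg, and plasma drug concentration is measured 1 h later. Values are the average ± range of two determinations, and the stated detection limit is 2.0 µM.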

[3] = In vivo Inhibition of biosynthesis of leukotriene in rat peritoneal anaphylaxis model; format: functional
Outline: (§2)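 Test compounds are given orally to rats in the peritoneal anaphylaxis model, and leukotriene biosynthesis is measured in vivo. ED50 is expressed in µmol/kg, with the range in parentheses and the mg/kg equivalent.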

[4] = In vivo inhibition of biosynthesis of leukotriene in rat peritoneal anaphylaxis model; format: functional; outline: as §2
[5] = In vivo inhibition of biosynthesis of leukotriene in rat peritoneal anaphylaxis model at 200 uM/Kg; format: functional; outline: as §1
[6] = In vivo inhibition of biosynthesis of leukotriene in rat peritoneal anaphylaxis model at 200 uMKg; format: functional; outline: as §1
[7] = In vivo inhibition of biosynthesis of leukotriene in rat peritoneal anaphylaxis model; non significant at 200 umol/kg; format: functional; outline: as §1
[8] = In vivo inhibition of biosynthesis of leukotriene in rat peritoneal anaphylaxis model at 200 mg/Kg; format: functional
[9] = Rattus norvegicus, read-out: ED50

SMILES: CCCCOc1ccc(CCN(O)C(C)=O)cc1
IC50 [1]: 380 nM
inhibition in vivo at 200 µmol/kg [2]: < 40%

SMILES: CC(=O)N(O)Cc1ccc(OCc2ccccc2)cc1
IC50 [1]: 460 nM
Concentration (Rattus norvegicus): 2.1 µM

SMILES: CCCCOc1ccc(C(C(C)C)N(O)C(C)=O)cc1 (stereo not given)
IC50 [1]: 880 nM
Concentration (Rattus norvegicus): < 2 µM

SMILES: CC(=O)N(O)C(C)c1ccc(OCc2ccccc2)cc1 (stereo in doubt; 5) [listing 1 of 2 here]
Concentration (Rattus norvegicus): 70 µM

SMILES: CCCCOc1ccc(CCC(C)N(O)C(C)=O)cc1 (stereo not given)
IC50 [1]: 360 nM
ED50 [3, 9]: 35 mg/kg
ED50 [4, 9]: 120 µmol/kg

SMILES: CCCCOc1ccc(CCCN(O)C(C)=O)cc1
IC50 [1]: 320 nM

SMILES: CCCCOc1ccc(C(CCCC)N(O)C(C)=O)cc1 (stereo not given)
IC50 [1]: 570 nM
inhibition in vivo at 200 µmol/kg [2]: < 40%

SMILES: CC(=O)N(O)C(C)c1ccc(OCc2c(C)cc(C)cc2C)cc1 (stereo not given)
IC50 [1]: 620 nM
Inhibition [5]: <40%

SMILES: CCCCOc1ccc(OCCN(O)C(C)=O)cc1
IC50 [1]: 750 nM
ED50 [3, 9]: 22 mg/kg
ED50 [4, 9]: 84 µmol/kg

SMILES: CCCCOc1ccc(CC(C)N(O)C(C)=O)cc1 (stereo not given)
IC50 [1]: 540 nM
Inhibition [6]: 74%

SMILES: CCCCOc1cccc(C(C)N(O)C(C)=O)c1 (stereo not given)
IC50 [1]: 390 nM

SMILES: CC(=O)N(O)C(C)c1ccc(OCc2ccccc2)cc1 (stereo in doubt; 5) [listing 2 of 2 here]
ED50 [3]: 8 mg/kg
ED50 [4]: 28 µM/kg

SMILES: CCCCOc1ccc(C(C)N(O)C=O)cc1 (stereo not given)
IC50 [1]: 1900 nM
inhibition in vivo at 200 µmol/kg [2]: < 40%

SMILES: CCCCOc1ccc(CN(O)C(C)=O)cc1
IC50 [1]: 1100 nM

SMILES: CCCCOc1ccc(C(C)(C)N(O)C(C)=O)cc1
IC50 [1]: 650 nM
inhibition in vivo at 200 µmol/kg [2]: < 40%

SMILES: CCCCOc1ccc(C(CC)N(O)C(C)=O)cc1 (stereo not given)
IC50 [1]: 740 nM
ED50 [3, 9]: 50 mg/kg
ED50 [4, 9]: 188 µmol/kg

Further lines, with some results ahead:

IC50 [1]: 290 nM
SMILES: CC(=O)N(O)C(C)c1ccc(/C=C/c2ccccc2)cc1 (stereo not given)

IC50 [1]: 780 nM
SMILES: CC(=O)N(O)C(c1ccc(OCc2ccccc2)cc1)C(C)C (stereo not given)
inhibition in vivo at 200 µmol/kg [2]: < 40%

IC50 [1]: 1300 nM
SMILES: CCCCOc1ccc(C(C)N(O)C(=O)c2ccccc2)cc1 (stereo not given)
inhibition in vivo at 200 µmol/kg [2]: < 40%

IC50 [1]: 330 nM
SMILES: CC(=O)N(O)C(C)c1cccc(OCc2ccccc2)c1 (stereo not given)
ED50 [3, 9]: 19 mg/kg
ED50 [4, 9]: 68 µmol/kg

IC50 [1]: 2600 nM
SMILES: CC(=O)N(O)C(C)c1ccc(OCc2ccncc2)cc1 (stereo not given)
ED50 [3, 9]: 9 mg/kg
ED50 [4, 9]: 32 µmol/kg
Concentration (Rattus norvegicus): 152 µM

IC50 [1]: 400 nM
SMILES: CC(=O)N(O)C(C)c1ccc(OCc2ccc3ccccc3n2)cc1 (stereo not given)
ED50 [3, 9]: 17 mg/kg
ED50 [4, 9]: 51 µmol/kg

IC50 [1]: 370 nM
SMILES: CC(=O)N(O)C(C)c1ccc(OCc2ccccc2)cc1 (stereo in doubt; 7)

IC50 [1]: 690 nM
SMILES: CC(c1ccc(OCc2ccccc2)cc1)N(O)C(=O)c1ccccc1 (stereo not given)
inhibition in vivo at 200 µmol/kg [2]: < 40%
Concentration (Rattus norvegicus): < 2 µM

IC50 [1]: 460 nM
SMILES: CC(=O)N(O)C(C)c1ccc(C(C)Oc2ccccc2)cc1 (stereo not given)
Inhibition [5]: 47%

IC50 [1]: 370 nM
SMILES: CC(=O)N(O)C(C)c1ccc(Oc2ccccc2)cc1 (stereo not given)
ED50 [3, 9]: 12 mg/kg
ED50 [4, 9]: 47 µmol/kg
Concentration (Rattus norvegicus): 52 µM

IC50 [1]: 500 nM
SMILES: CC(=O)N(O)C(C)c1ccc(OC(C)c2ccccc2)cc1 (stereo not given)
ED50 [3, 9]: 28 mg/kg
ED50 [4, 9]: 92 µmol/kg
Concentration (Rattus norvegicus): 106 µM

IC50 [1]: 790 nM
SMILES: CCCCOc1ccc(C(C)N(O)C(C)=O)cc1 (stereo not given)
ED50 [3, 9]: 17 mg/kg
ED50 [4, 9]: 68 µmol/kg
Concentration (Rattus norvegicus): 65.7 µM

IC50 [1]: 410 nM
SMILES: CC(=O)N(O)C(C)c1ccc(OCCc2ccccc2)cc1 (stereo not given)
ED50 [3, 9]: 15 mg/kg
ED50 [4, 9]: 49 µmol/kg

IC50 [1]: 940 nM
SMILES: CC(c1ccc(OCc2ccccc2)cc1)N(O)C=O (stereo not given)
inhibition in vivo at 200 µmol/kg [7]: < 40%
Concentration (Rattus norvegicus): 2.3 µM

IC50 [1]: 610 nM
SMILES: CC(=O)N(O)C(C)c1ccc(OC(c2ccccc2)C(C)C)cc1 (stereo not given)
Inhibition [5]: <40%
Concentration (Rattus norvegicus): 10.7 µM

IC50 [1]: 760 nM
SMILES: CC(=O)N(O)C(C)c1ccccc1OCc1ccccc1 (stereo not given)
inhibition in vivo at 200 mg/kg [8]: < 40%

IC50 [1]: 190 nM
SMILES: CC(=O)N(O)C(C)c1ccc(SCc2ccccc2)cc1 (stereo not given)

IC50 [1]: 4900 nM
SMILES: CC(=O)N(O)C(C)c1ccc(OC2c3ccccc3-c3ccccc32)cc1 (stereo not given)
Inhibition [5]: <40%

IC50 [1]: 470 nM
SMILES: CC(C)C(=O)N(O)C(C)c1ccc(OCc2ccccc2)cc1 (stereo not given)
inhibition in vivo at 200 µmol/kg [2]: < 40%
